# Data from BindingDB's records for doi:10.1016/j.bmc.2011.04.027 (University of Mansoura, 2011).
# Target: T1, Prostaglandin G/H synthase 1 (Ovis aries, UniProt P05979)
# T1 sequence (P05979 whole entry): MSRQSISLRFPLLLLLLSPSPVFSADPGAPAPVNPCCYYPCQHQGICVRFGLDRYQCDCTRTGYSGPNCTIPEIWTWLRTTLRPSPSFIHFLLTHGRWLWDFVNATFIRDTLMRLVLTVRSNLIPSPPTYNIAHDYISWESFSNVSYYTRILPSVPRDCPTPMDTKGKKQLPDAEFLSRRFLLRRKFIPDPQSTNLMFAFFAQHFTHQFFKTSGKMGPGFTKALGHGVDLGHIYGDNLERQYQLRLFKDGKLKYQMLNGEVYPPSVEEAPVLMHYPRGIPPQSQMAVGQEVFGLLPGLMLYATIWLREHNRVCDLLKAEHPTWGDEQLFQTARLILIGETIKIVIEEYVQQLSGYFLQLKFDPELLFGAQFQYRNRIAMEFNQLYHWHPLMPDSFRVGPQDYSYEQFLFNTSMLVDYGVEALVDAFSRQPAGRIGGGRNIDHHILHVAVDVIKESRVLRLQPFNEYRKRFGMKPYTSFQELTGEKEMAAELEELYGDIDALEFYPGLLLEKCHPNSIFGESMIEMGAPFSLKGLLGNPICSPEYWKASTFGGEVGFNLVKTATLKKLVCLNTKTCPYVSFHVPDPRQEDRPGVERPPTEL
# Test: Inhibition of ovine COX1 assessed as PGF2alpha production from PGH2 after 5 mins by enzyme immunoassay
# Outline: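 Ovine COX-1 in reaction buffer with 2 mM phenol and heme, preincubated with six test concentrations (1 mL final) for 5 min at 37 °C. Arachidonic acid was then added and the reaction stopped with 1 M HCl after 2 min. Prostanoids were reduced with stannous chloride and quantified by competitive acetylcholinesterase-tracer EIA (Ellman's reagent, 410 nm). IC50 came from concentration–inhibition curves, duplicate determinations.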
row,Compound,IC50
1,COc1ccc(N=Nc2c(-c3ccc(Cl)cc3)n[nH]c2C(F)(F)F)cc1 [3-(4-Chlorophenyl)-4-(2-(4-methoxyphenyl)hydrazono)-5-trifuoromethyl)-4H-pyrazole],> 50 µM
2,FC(F)(F)c1[nH]nc(-c2ccc(Cl)cc2)c1N=Nc1ccccc1Cl [3-(4-Chlorophenyl)-4-(2-(2-chlorophenyl)hydrazono)-5-trifuoromethyl)-4H-pyrazole],> 50 µM
3,O=[N+]([O-])c1ccc(/N=N/c2c(-c3ccc(Cl)cc3)n[nH]c2C(F)(F)F)cc1 [3-(4-Chlorophenyl)-4-(2-(4-nitrophenyl)hydrazono)-5-trifuoromethyl)-4H-pyrazole],> 50 µM
4,"FC(F)(F)c1cc(N=Nc2c(-c3ccc(Cl)cc3)n[nH]c2C(F)(F)F)cc(C(F)(F)F)c1 [3-(4-Chlorophenyl)-4-(2-(3,5-bis(trifluoromethyl)phenyl)hydrazono)-5-trifuoromethyl)-4H-pyrazole]",> 50 µM
